Screening data (PubChem BioAssay)
V1aR counter – agonists of human V1a receptor, primary screen, counter-screen for OXTR agonist project, fluorescence, CHO-V1R cells. Vasopressin V1a receptor (Homo sapiens), P37288. Fluo-8 calcium fluorescence, agonist mode; 0% DMSO, 100% 3 nM vasopressin. activation, % at 3 µM. 320,000 tested, 0.25% active. AID 2797, 2010;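 active = activation above the mean activation of all tested compounds plus 3 SD, per screening run, cut at about 20% in these data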;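 also: signal is peak over basal fluorescence ratio across a 100 second FLIPR read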
TRPML3 ag – human TRPML3 channel agonists, primary screen, cell-based, HEK293 TRPML3-YFP, Fluo-8 calcium fluorescence, 3 µM. Mucolipin-3 (Homo sapiens), Q8TDD5. 100% = the carbachol control signal. activation, % at 3 µM. 220,000 tested, 0.29% active. AID 1448, 2008;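 active = activation above its plate's cutoff, the mean activation of the plate's test wells plus 3 SD, cut at about 12% in these data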;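 also: 0% = DMSO only wells and 100% = carbachol wells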
Target sequence (Q8TDD5 whole entry, looked up): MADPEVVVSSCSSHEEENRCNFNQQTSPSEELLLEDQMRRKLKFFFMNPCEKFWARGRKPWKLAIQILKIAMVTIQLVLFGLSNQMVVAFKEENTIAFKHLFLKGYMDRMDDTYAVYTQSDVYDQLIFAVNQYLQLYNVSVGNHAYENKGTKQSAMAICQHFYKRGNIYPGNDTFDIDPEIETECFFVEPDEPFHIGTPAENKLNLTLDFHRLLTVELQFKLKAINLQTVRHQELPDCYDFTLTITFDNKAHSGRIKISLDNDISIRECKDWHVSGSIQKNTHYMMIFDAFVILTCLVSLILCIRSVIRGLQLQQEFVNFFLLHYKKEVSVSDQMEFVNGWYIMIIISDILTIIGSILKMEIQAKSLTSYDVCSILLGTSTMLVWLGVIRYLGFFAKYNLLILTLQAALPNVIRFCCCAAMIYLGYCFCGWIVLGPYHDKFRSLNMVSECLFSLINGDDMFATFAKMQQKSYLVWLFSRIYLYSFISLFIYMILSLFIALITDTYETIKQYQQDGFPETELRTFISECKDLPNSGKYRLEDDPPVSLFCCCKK
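system = HEK293 cells stably carrying human TRPML3-YFP | doses = one concentration, 3 µM nominal, 0.3% DMSO | timing = dye loading 1 h 37 °C then 30 min ambient, 125 s read | detection = Fluo-8 calcium dye fluorescence, ex 470-495, em 515-575 nm | benchmarks = high control carbachol 87 µM, low control DMSO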
OXTR agonist – human OXTR agonists, primary screen, fluorescence, CHO-OTR cells, Fluo-8 calcium; 320,000 tested, 0.32% active; Fluo-8 calcium fluorescence; normalized: DMSO 0%, oxytocin 100%; activation, % at 3 µM; Oxytocin receptor (Homo sapiens), P30559; AID 2435, 2010;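 active = activation above the mean of all tested compounds plus 3 SD, cutoff set per screening run, cut at about 20% in these data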;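 also: peak over basal fluorescence ratio from a 100 s FLIPR kinetic read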
OXTR potentiator – human OXTR potentiators, primary screen, fluorescence, CHO-OTR cells, Fluo-8 calcium | Oxytocin receptor (Homo sapiens), P30559 | Fluo-8 calcium fluorescence, potentiator mode; 0% = oxytocin EC15, 100% = EC100 | activation, % at 3 µM | 320,000 tested, 0.061% active | AID 2445, 2010;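 active = activation above that plate's cutoff, the mean activation of tested compounds plus 3 SD, cut at about 6.6% in these data, passing the limit was not always enough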;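 also: 100% uses oxytocin at 75 nM as the full agonist control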
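Assay system: CHO cell line stably expressing human OTR. Reagent: EC15 oxytocin agonist. Dosing: single dose, 3.0 µM nominal final compound concentration. Timing: compound 6 min at room temperature before oxytocin, 100 s read. Signal: kinetic Fluo-8 calcium fluorescence. Controls: oxytocin EC15 low and EC100 high.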
zfTRPN1 agonist – zebrafish TRPN1 channel agonists, primary screen, cell-based, HEK293, calcium fluorescence; transient receptor potential cation channel N1 (TRPN1/NompC), Danio rerio; HEK293 zebrafish TRPN1-YFP, Fluo-8 calcium fluorescence; 100% = response to 87 µM carbachol; activation, % at 3 µM; 220,000 tested, 0.18% active; AID 1424, 2008;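 active = activation above its plate's cutoff, the mean activation of test wells on that plate plus 3 SD, cut at about 19% in these data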;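 also: 0% = DMSO alone and 100% = 87 µM carbachol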
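Material: zebrafish TRPN1-YFP in HEK293 cells; Doses: single test compound dose, 3 µM nominal, 0.3% DMSO; Timing: dye loading 1 h at 37 °C, then 30 min room temperature; Technique: intracellular calcium fluorescence with Fluo-8; Benchmarks: high carbachol 87 µM, low DMSO alone.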
OXTR ag confirm – human OXTR agonists, confirmation, fluorescence, CHO-OTR cells, triplicate. 390 tested, 20% active. AID 434963, 2010. activation, % at 3 µM. Fluo-8 calcium fluorescence, agonist. shares compounds with OXTR agonist;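 active = mean activation above about 20% derived from the earlier single-dose screen, limit read from the data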;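 also: peak over minimum fluorescence ratio per well during a 100 second FLIPR read; 0% = DMSO alone and 100% = oxytocin high control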
V1aR counter 3x – V1a receptor agonists, calcium signal, counter-screen for OXTR agonist project, triplicate, fluorescence, CHO-V1R cells; Fluo-8 calcium fluorescence; shares compounds with OXTR agonist; 390 tested, 10% active; activation, % at 3 µM;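 active = mean activation over triplicate exceeds the hit threshold set in the earlier primary screen, cut at about 20% in these data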;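 also: peak over basal fluorescence ratio within a 100 second read; 0% = DMSO alone and 100% = 3 nM vasopressin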
Numbers without * were called inactive; x = no result shown. An excerpt weighted towards active compounds, which were near 0.55% of everything screened.

SMILES | V1aR counter | TRPML3 ag | OXTR agonist | OXTR potentiator | zfTRPN1 agonist | OXTR ag confirm | V1aR counter 3x
CNc1nc2cc([N+](=O)[O-])c([N+](=O)[O-])cc2nc1NC | 10.6 | 9.2 | 26.4* | -10.9 | 26.9* | 23.2* | 16.3
COc1ccc(/C=C2\CCc3ccccc3C2=O)cc1Cn1nc(C)cc1C | 20.2 | -0.7 | 23.1* | -16.5 | -0.3 | 4.7 | 2.8
Cc1onc(-c2ccccc2)c1C(=O)Nc1ncc([N+](=O)[O-])s1 | 9.6 | x | 20.6* | -13.7 | x | 15.8 | 11.8
CC(=O)n1cc([C@H]2C=C(C(N)=O)O[C@@H](OCc3ccc(CO)cc3)C2)c2ccccc21 | 16.9 | x | 19.7* | -16.1 | x | 18.7 | 13.3
COc1cccc(CNCCc2c[nH]c3ccccc23)c1OCc1ccccc1 | 15.3 | 0.2 | 29.4* | -15.7 | -1.9 | 17.4 | 16.0
COc1cccc(NC(=O)Nc2nc(SC)ns2)c1 | 9.9 | x | 11.8 | -7.7 | x | x | x
O=C(COC(=O)c1cc(S(=O)(=O)N2CCCC2)ccc1O)Nc1ccc(SC(F)F)cc1 | 16.6 | x | 21.1* | -10.7 | x | 15.2 | 12.8
COc1ccc(CCNCC(O)Cn2c3ccccc3c3ccccc32)cc1OC (configuration not stated) | 15.2 | 4.4 | 23.4* | -10.9 | 5.9 | 23.7* | 3.8
Cc1cccc(Oc2ccc(NC(=O)C3=CC=CN4CCS(=O)(=O)N=C34)cc2)c1 | 7.2 | x | 20.8* | -10.7 | x | 11.1 | 3.3
COc1cc(CNCCc2c[nH]c3ccccc23)ccc1OCc1ccccc1F | 10.6 | 1.4 | 22.5* | -10.3 | -0.4 | 12.7 | 4.5
Nc1ccc(Br)c2c1C(=O)c1ccccc1C2=O | 10.1 | 8.9 | 33.6* | -12.7 | 12.3 | 6.1 | 2.8
NS(=O)(=O)c1ccc(CCNCc2cc(Cl)ccc2OCc2ccccc2)cc1 | 17.4 | x | 22.0* | -23.0 | x | 8.3 | 8.3
CSc1ccc2c(c1)N(CCC1CCCCN1C)c1ccccc1S2 (configuration not stated) | 8.6 | 1.5 | 23.6* | -10.0 | 2.5 | 16.1 | 5.5
O=C(O)c1ccc(N2C(=O)c3cccnc3C2=O)cc1 | 0.2 | 0.5 | 0.3 | -2.4 | 1.6 | x | x
Cc1cc(S(=O)(=O)Nc2ccc(C(=O)NCC3(N(C)C)CCCCC3)cc2)ccc1F | 0.8 | x | -0.1 | -14.8 | x | x | x
CC(Oc1ccc(F)cc1)C(=O)Nc1ccc(S(=O)(=O)NC2=NCCCCC2)cc1 (configuration not stated) | 15.4 | x | 24.9* | -12.1 | x | 27.9* | 19.6
Cc1ccc(-c2nn(-c3ccccc3)cc2CSC(=N)N)cc1 | 12.2 | 0.6 | 23.7* | -12.4 | 1.8 | 4.4 | 5.3
COc1ccc(-n2c(O)c(/C=N/NS(=O)(=O)c3ccc(C)cc3)c3ccccc3c2=O)cc1OC | 8.7 | 0.6 | 31.7* | -16.1 | -0.8 | 15.3 | 13.1
COc1cc(C(=O)NCC(=O)NNC(=O)C2COc3ccccc3O2)cc(OC)c1OC (configuration not stated) | 1.2 | x | 0.4 | -3.5 | x | x | x
CCC(NS(=O)(=O)c1c(C)[nH]c(=O)[nH]c1=O)C12CC3CC(CC(C3)C1)C2 (configuration not stated) | 1.2 | 0.0 | -0.5 | -18.8 | 0.8 | x | x
N#CCCn1nc(-c2ccccc2)cc1Nc1ccccc1NC(=O)C(F)(F)F | 12.6 | 1.7 | 2.9 | -8.2 | 0.4 | x | x
CC(=O)c1c(C)[nH]c(C(=O)CN2C(=O)NC(C)(c3ccc(C)cc3)C2=O)c1C (configuration not stated) | 19.9 | 6.6 | 20.4* | -12.7 | 16.9 | 25.7* | 16.8
Cc1noc(C)c1C(=O)N1CCC(C(=O)c2ccccc2)CC1 | 2.1 | 1.2 | 0.6 | -10.0 | 1.6 | x | x
O=C1SCCC1NS(=O)(=O)c1ccc([N+](=O)[O-])cc1 (configuration not stated) | 1.6 | x | 0.8 | 25.7* | x | x | x
Brc1ccccc1CN1CCN(Cc2c[nH]c3ccccc23)CC1 | 2.1 | x | 5.4 | -11.9 | x | x | x
SMILES | V1aR counter | TRPML3 ag | OXTR agonist | OXTR potentiator | zfTRPN1 agonist | OXTR ag confirm | V1aR counter 3x
COCCNC(=S)N/N=C/c1ccc(N2CCOCC2)cc1 | 0.7 | 1.0 | -0.5 | -12.2 | 0.2 | x | x
CCOc1ccc(NS(=O)(=O)c2ccc(C(=O)NCC3(N(C)C)CCCCC3)cc2)cc1 | 19.1 | x | 24.0* | -21.1 | x | 12.2 | 8.0
Cc1ccc(C)c(-c2nnc(OCC(=O)Nc3cc(C)on3)c3ccccc23)c1 | 1.1 | -0.7 | -0.9 | -7.8 | -0.1 | x | x
CC1CCCN(C(=O)c2cc(S(=O)(=O)N3CCCCC3)c[nH]2)C1 (configuration not stated) | 1.6 | x | 0.8 | -0.8 | x | x | x
Cc1ccc(S(=O)(=O)N2CCC(=O)N(C(COCc3ccccc3)C(C)C)CC2)cc1 (configuration not stated) | -0.9 | 1.2 | -2.2 | -5.3 | 0.8 | x | x
c1cc2c(cc1C1CCCCC1)c1c3n2CCCNC3CCC1 (configuration not stated) | 17.9 | 0.7 | 26.2* | -2.4 | 4.9 | 1.4 | 0.6
CCOC(=O)C1CCN(S(=O)(=O)c2ccc(C)cc2)CC1 | 0.1 | 0.3 | -0.4 | -9.4 | -0.3 | x | x
CC(C(=O)NCCc1ccc(Cl)cc1)n1c(=O)c2cccn2c2cccnc21 (configuration not stated) | -0.6 | x | -1.4 | 0.1 | x | x | x
COc1cc(/C=C/C(=O)OCC(=O)NC2CCCCCCC2)ccc1O | -1.0 | x | -1.6 | -4.1 | x | x | x
COc1ccc(CNCCC(c2ccccc2)c2ccc3c(c2)OCO3)cc1 (configuration not stated) | 15.6 | 0.4 | 22.2* | -9.6 | -0.6 | 15.6 | 14.1
Cc1onc(-c2ccccc2)c1C(=O)Nc1nnc(C(C)C)s1 | 0.3 | x | -0.5 | -1.4 | x | x | x
Cc1ccc(S(=O)(=O)c2nnn3c2nc(NC2CCN(Cc4ccccc4)CC2)c2ccccc23)cc1C | -0.4 | x | 20.3* | -10.4 | x | -0.6 | -0.2
O=C1c2ccccc2C(=O)N1Cc1ccc2c(c1)OCO2 | -0.1 | -0.4 | -0.2 | -5.8 | -1.1 | x | x
CCC[C@@H]1C[C@@H](C(=O)NC(C(C)Cl)[C@H]2O[C@H](SC)[C@H](O)[C@@H](O)[C@H]2O)N(C)C1 (some centres not stated) | 0.3 | x | 0.2 | 5.5 | x | x | x
CCCc1nnc(NC(=O)Cn2c(=O)sc3ccccc32)s1 | 10.7 | 1.5 | 21.0* | -8.7 | 2.2 | 8.3 | 5.4
COc1cc(OC)cc(C(=O)Nc2ccccc2C(=O)NC2CC2)c1 | 0.7 | x | -1.2 | -4.4 | x | x | x
CCCC(=O)NC(=S)Nc1ccc(S(=O)(=O)Nc2ccc(OCC)cc2)cc1 | 12.6 | 4.5 | 16.9 | -12.4 | 9.6 | x | x
